Results: ChEMBL document CHEMBL1140647, “Synthesis and evaluation of potent and selective beta3 adrenergic receptor agonists containing heterobiaryl carboxylic acids” (Bioorg Med Chem Lett, 2007)

Columns and labels:
[1] = target: T1, Beta-3 adrenergic receptor (Homo sapiens, UniProt P13945); experiment: Agonist activity at human beta-3 adrenergic receptor expressed in CHO cells assessed as cAMP accumulation relative to R-(-)-isoproterenol; assay type: functional, cell-based
In short: (§1)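 cAMP accumulation measured in CHO cells expressing the cloned human receptor subtype. Potency given as pEC50; Emax is the fitted maximal response of the concentration-response, expressed as percent of the maximal response to R-(−)-isoproterenol. Values are from n ≥ 3 experiments unless noted (some n = 2), with standard deviation within 10%.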
Target sequence in this assay (P13945 whole entry, looked up): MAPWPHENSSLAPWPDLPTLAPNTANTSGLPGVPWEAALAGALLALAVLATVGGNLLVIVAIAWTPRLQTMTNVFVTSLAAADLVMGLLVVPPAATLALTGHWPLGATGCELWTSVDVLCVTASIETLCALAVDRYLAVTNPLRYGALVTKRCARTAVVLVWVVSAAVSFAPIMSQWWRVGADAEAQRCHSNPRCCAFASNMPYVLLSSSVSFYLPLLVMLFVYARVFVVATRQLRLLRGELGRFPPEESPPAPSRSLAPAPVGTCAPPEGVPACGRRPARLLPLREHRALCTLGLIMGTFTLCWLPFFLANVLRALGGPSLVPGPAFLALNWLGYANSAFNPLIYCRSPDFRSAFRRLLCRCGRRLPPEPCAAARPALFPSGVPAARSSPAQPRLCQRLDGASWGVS

[2] = target: T2, Beta-2 adrenergic receptor (Homo sapiens, UniProt P07550); experiment: Agonist activity at human beta-2 adrenergic receptor expressed in CHO cells assessed as cAMP accumulation relative to R-(-)-isoproterenol; assay type: functional, cell-based; in short: as §1
Target sequence in this assay (P07550 whole entry, looked up): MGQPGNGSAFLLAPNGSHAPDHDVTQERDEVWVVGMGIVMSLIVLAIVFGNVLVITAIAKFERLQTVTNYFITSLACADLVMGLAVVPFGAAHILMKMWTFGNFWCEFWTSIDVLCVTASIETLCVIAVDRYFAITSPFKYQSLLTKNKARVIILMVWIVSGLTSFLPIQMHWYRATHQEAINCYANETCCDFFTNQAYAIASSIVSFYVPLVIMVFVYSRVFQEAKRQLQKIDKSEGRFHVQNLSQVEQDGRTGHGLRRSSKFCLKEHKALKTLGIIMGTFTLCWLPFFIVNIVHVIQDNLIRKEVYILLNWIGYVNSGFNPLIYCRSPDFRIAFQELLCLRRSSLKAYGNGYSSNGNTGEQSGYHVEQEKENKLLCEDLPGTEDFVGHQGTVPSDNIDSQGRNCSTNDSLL

[3] = Plasma clearance in dog at 0.2 mg/kg, iv; assay type: ADME, organism-based, Canis lupus familiaris; set-up: dose 0.2 mg/kg, route intravenous
In short: (§2)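 Single intravenous dose of 0.2 mg/kg. Plasma drug levels measured by LC–MS/MS, and clearance and half-life derived from them.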

[4] = target: T1, Beta-3 adrenergic receptor; experiment: Agonist activity at human beta-3 adrenergic receptor expressed in CHO cells assessed as cAMP accumulation; assay type: functional, cell-based; in short: as §1
Target sequence in this assay (P13945 whole entry): as the sequence (P13945 whole entry, looked up) above

[5] = target: T2, Beta-2 adrenergic receptor; experiment: Agonist activity at human beta-2 adrenergic receptor expressed in CHO cells assessed as cAMP accumulation; assay type: functional, cell-based; in short: as §1
Target sequence in this assay (P07550 whole entry): as the sequence (P07550 whole entry, looked up) above

[6] = target: T3, Beta-1 adrenergic receptor (Homo sapiens, UniProt P08588); experiment: Agonist activity at human beta-1 adrenergic receptor expressed in CHO cells assessed as cAMP accumulation relative to R-(-)-isoproterenol; assay type: functional, cell-based; in short: as §1
Target sequence in this assay (P08588 whole entry, looked up): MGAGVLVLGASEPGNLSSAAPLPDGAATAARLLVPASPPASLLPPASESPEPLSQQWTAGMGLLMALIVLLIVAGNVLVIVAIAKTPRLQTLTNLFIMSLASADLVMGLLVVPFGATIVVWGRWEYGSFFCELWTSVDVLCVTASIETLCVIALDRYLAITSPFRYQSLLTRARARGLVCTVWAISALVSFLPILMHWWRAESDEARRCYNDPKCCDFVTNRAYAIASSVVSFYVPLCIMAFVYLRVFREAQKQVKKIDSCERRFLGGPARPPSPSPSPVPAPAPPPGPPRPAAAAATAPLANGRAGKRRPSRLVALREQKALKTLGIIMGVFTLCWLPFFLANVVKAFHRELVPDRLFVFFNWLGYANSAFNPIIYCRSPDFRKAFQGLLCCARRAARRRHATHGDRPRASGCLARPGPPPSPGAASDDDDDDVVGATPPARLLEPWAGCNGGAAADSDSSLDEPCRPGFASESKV

[7] = target: T3, Beta-1 adrenergic receptor; experiment: Agonist activity at human beta-1 adrenergic receptor expressed in CHO cells assessed as cAMP accumulation; assay type: functional, cell-based; in short: as §1
Target sequence in this assay (P08588 whole entry): as the sequence (P08588 whole entry, looked up) above

[8] = Half life in dog at 0.2 mg/kg, iv; assay type: ADME, organism-based, Canis lupus familiaris; set-up: dose 0.2 mg/kg, route intravenous; settings: in vivo; in short: as §2
Homo sapiens [9] = organism: Homo sapiens; experiment: Selectivity ratio of pEC50 for human beta3 adrenergic receptor over beta-2 adrenergic receptor
In short: (§3)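 Ratio of […]. pEC50 values come from cAMP accumulation in CHO cells expressing cloned human β1, β2 or β3 receptors.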

Homo sapiens [10] = organism: Homo sapiens; experiment: Selectivity ratio of pEC50 for human beta-3 adrenergic receptor over beta-1 adrenergic receptor; in short: as §3
Mus musculus [11] = experiment: Reduction of glucose level in db/db mouse serum at 0.1 mg/kg, po bid for 14 days; assay type: functional
In short: (§4)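 Male db/db mice, 60 days old at the start of dosing, 10 per group. Dosed by oral gavage twice daily for 14 days in 0.025 M methanesulfonic acid vehicle, with dosing solutions prepared fresh daily. Day 0 baseline taken from 10 exsanguinated mice. Mice were sacrificed on days 7 and 14, and serum glucose was measured on an automated chemistry analyzer against vehicle-treated mice.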

Mus musculus [12] = experiment: Reduction of glucose level in db/db mouse serum at 1 mg/kg, po bid for 14 days; assay type: functional; in short: as §4
Mus musculus [13] = experiment: Reduction of glucose level in db/db mouse serum at 0.03 mg/kg, po bid for 14 days; assay type: functional; in short: as §4
Mus musculus [14] = experiment: Reduction of glucose level in db/db mouse serum at 0.3 mg/kg, po bid for 14 days; assay type: functional; in short: as §4

SMILES | Emax [1] [%] | Emax [2] [%] | clearance [3] [mL/min/kg] | EC50 [4] [nM] | EC50 [5] [nM] | Emax [6] [%] | EC50 [7] [nM] | half-life [8] [h] | Selectivity ratio (Homo sapiens [9]) | Selectivity ratio (Homo sapiens [10]) | Activity (Mus musculus [11]) [mg/dL] | Activity (Mus musculus [12]) [mg/dL] | Activity (Mus musculus [13]) [mg/dL] | Activity (Mus musculus [14]) [mg/dL]
O=C(O)c1ccsc1-c1cccc(NCCNC[C@H](O)c2cccc(Cl)c2)c1 | 103 | < 5 | 1.5 | 1.26 | 5010 | < 2 | 3980 | 1.6 | 4000 | 3200 |  |  |  | 
O=C(O)c1ccoc1-c1cccc(NCCNC[C@H](O)c2cccc(Cl)c2)c1 | 91 | < 5 | 0.65 | 7.94 | 2510 | < 5 | 5010 | 6.1 | 320 | 630 | 255 | 183 | 376 | 191
C[C@H](CNc1ccc(-c2ocnc2C(=O)O)cc1)NC[C@H](O)c1cccc(Cl)c1 | 90 | 55 | 5.3 | 1.26 | 398 | 24 | 25.1 | ≤ 1 | 320 | 20 |  |  |  | 
C[C@H](CNc1cccc(-c2sccc2C(=O)O)c1)NC[C@H](O)c1cccc(Cl)c1 | 85 | 9 | 5.3 | 0.0631 | 794 | < 7 | 1260 | ≤ 1 | 13000 | 20000 |  |  |  | 
C[C@H](CNc1ccc(-c2nc(C(=O)O)cs2)cc1)NC[C@H](O)c1cccc(Cl)c1 | 100 | 41 |  | 6.31 | 50.1 | 21 | 20 |  | 8 | 3 |  |  |  | 
C[C@H](CNc1ccc(-c2occc2C(=O)O)cc1)NC[C@H](O)c1cccc(Cl)c1 | 85 | 36 | 5.3 | 0.316 | 79.4 | 18 | 20 | ≤ 1 | 250 | 63 |  |  |  | 
C[C@H](CNc1ccc(CC(=O)O)cc1)NC[C@H](O)c1cccc(Cl)c1 |  |  |  |  |  |  |  |  | 3 | 5 |  |  |  | 
C[C@H](CNc1ccc(-c2sccc2C(=O)O)cc1)NC[C@H](O)c1cccc(Cl)c1 | 96 | 19 |  | 0.398 | 631 | 14 | 100 |  | 1600 | 250 |  |  |  | 
C[C@H](CNc1ccc(-c2csc(C(=O)O)n2)cc1)NC[C@H](O)c1cccc(Cl)c1 | 100 | 63 |  | 1.58 | 50.1 | 19 | 12 |  | 32 | 8 |  |  |  | 
C[C@H](CNc1cccc(-c2csc(C(=O)O)n2)c1)NC[C@H](O)c1cccc(Cl)c1 | 97 | 76 |  | 2 | 100 | 20 | 100 |  | 50 | 50 |  |  |  | 
C[C@H](CNc1ccc(CCC(=O)O)cc1)NC[C@H](O)c1cccc(Cl)c1 |  |  |  |  |  |  |  |  | 16 | 10 |  |  |  | 

Now from value to compound, other results behind:

Emax [1] [%] | Emax [2] [%] | clearance [3] [mL/min/kg] | EC50 [4] [nM] | EC50 [5] [nM] | Emax [6] [%] | EC50 [7] [nM] | half-life [8] [h] | Selectivity ratio (Homo sapiens [9]) | Selectivity ratio (Homo sapiens [10]) | SMILES | Activity (Mus musculus [11]) [mg/dL] | Activity (Mus musculus [12]) [mg/dL] | Activity (Mus musculus [13]) [mg/dL] | Activity (Mus musculus [14]) [mg/dL]
87 | 38 | 5.3 | 0.251 | 126 | 14 | 100 | ≤ 1 | 500 | 400 | C[C@H](CNc1cccc(-c2occc2C(=O)O)c1)NC[C@H](O)c1cccc(Cl)c1 |  |  |  | 
97 | 48 | 5.3 | 0.794 | 158 | 21 | 79.4 | ≤ 1 | 200 | 100 | C[C@H](CNc1cccc(-c2nc(C(=O)O)cs2)c1)NC[C@H](O)c1cccc(Cl)c1 |  |  |  | 
115 | 39 |  | 15.8 | 126 | 30 | 158 |  | 8 | 10 | C[C@H](CNc1cccc(-c2nc(C(=O)O)co2)c1)NC[C@H](O)c1cccc(Cl)c1 |  |  |  | 
92 | 53 |  | 15.8 | 100 | 23 | 12.6 |  | 6 | 0.8 | C[C@H](CNc1ccc(-c2nc(C(=O)O)co2)cc1)NC[C@H](O)c1cccc(Cl)c1 |  |  |  | 
102 | 49 | 5.3 | 3.98 | 316 | 14 | 398 | ≤ 1 | 79 | 100 | C[C@H](CNc1cccc(-c2ocnc2C(=O)O)c1)NC[C@H](O)c1cccc(Cl)c1 |  |  |  | 
